Data on 30 molecules can be found in ChEMBL document CHEMBL1155932, “False positives in a reporter gene assay: identification and synthesis of substituted N-pyridin-2-ylbenzamides as competitive inhibitors of firefly luciferase” (J Med Chem, 2008).

One may read the Km as the substrate concentration at which the rate is half of its maximum. One may read the inhibition as the share of the control response that was lost under treatment. High values mean a response far below the control, low ones a response near the control. In general, IC50 refers to the concentration at which inhibition is half-maximal.

The labels stand for the following.
T1: Luciferin 4-monooxygenase (Luciola lateralis) (UniProt Q01158)
T1 sequence (whole entry): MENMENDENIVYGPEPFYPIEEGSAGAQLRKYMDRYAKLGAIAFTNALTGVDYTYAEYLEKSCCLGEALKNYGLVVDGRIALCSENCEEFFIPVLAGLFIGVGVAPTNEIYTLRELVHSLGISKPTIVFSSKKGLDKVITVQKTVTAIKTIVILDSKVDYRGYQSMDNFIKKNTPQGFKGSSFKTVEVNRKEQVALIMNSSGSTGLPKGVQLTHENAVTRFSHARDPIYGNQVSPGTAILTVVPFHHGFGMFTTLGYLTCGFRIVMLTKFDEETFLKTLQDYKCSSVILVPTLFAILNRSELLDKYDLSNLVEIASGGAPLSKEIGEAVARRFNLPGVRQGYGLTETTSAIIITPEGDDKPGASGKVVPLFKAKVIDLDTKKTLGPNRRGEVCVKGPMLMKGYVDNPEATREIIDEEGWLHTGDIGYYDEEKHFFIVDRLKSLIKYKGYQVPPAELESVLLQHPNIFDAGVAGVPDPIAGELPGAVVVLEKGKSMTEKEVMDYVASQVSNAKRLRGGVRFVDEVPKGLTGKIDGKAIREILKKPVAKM

T2: Luciferin 4-monooxygenase (Luciola lateralis, UniProt Q01158)
T2 sequence (Q01158 whole entry): T1 sequence (whole entry)

B1: Luciferin 4-monooxygenase (Luciola lateralis), Q01158 (protein)
chain: T1 sequence (whole entry)

Substrate in one series: O=C(Nc1ccc2ccccc2n1)c1ccccc1
The settings on record: Aquatica lateralis; 1 uM.
Regarding B1, the Km turned out to be 53 µM and the Vmax is 95%.

The target of the next series is T1, Luciferin 4-monooxygenase (Luciola lateralis). Kind of series: Inhibition of firefly luciferase activity at 10 uM. The settings on record: Aquatica lateralis. An outline of the steps: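 Single 10 µM inhibitor concentration against 32 pM firefly luciferase with 50 µM D-luciferin and 90 µM ATP, pH 7.8 glycine-Tris buffers containing MgSO4 and EDTA. 30 min incubation in the dark at room temperature, then luminescence read. Percent inhibition from n = 2 experiments in duplicate.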
`Cc1ccc(-c2ccc(NC(=O)c3ccccc3)nc2)cc1` returned an inhibition of 51%.

In turn, `CN(C)c1ccc(C(=O)Nc2ccc(-c3ccccc3)cn2)cc1` displayed an inhibition of 35%.

Consider `CC(C)Oc1ccc(C(=O)Nc2ccc(-c3ccccc3)cn2)cc1`, for which the inhibition was determined as 12%.

As for `O=C(Nc1ccc(-c2ccc(C(F)(F)F)cc2)cn1)c1ccccc1`, the inhibition was determined as 39%.

Consider `COc1ccc(C(=O)Nc2ccc(-c3ccccc3)cn2)cc1`, for which the inhibition is 28%.

`O=C(Nc1ccc(-c2ccccc2)cn1)c1ccc(Cl)cc1` yielded an inhibition of 0%.

Consider `O=C(Nc1ccccn1)c1ccccc1`, for which the inhibition was 27%.

`O=C(Nc1ccc(-c2cccc(Cl)c2)cn1)c1ccccc1`: the inhibition was 38%.

`CCCC(=O)Nc1ccc(-c2ccccc2)cn1` showed an inhibition of 22%.

In turn, `O=C(Nc1ccc(-c2ccccc2)cn1)c1ccc(Cl)c(Cl)c1` showed an inhibition of 13%.

Regarding `COc1ccc(C(=O)Nc2ccc(-c3ccccc3)cn2)c(OC)c1`, the inhibition is 26%.

Molecule `CN(C)c1ccc(-c2ccc(NC(=O)c3ccccc3)nc2)cc1` came in with an inhibition of 14%.

`O=C(Nc1ccccc1)Nc1ccc(-c2ccccc2)cn1` gave an inhibition of 20%.

`CC(C)Oc1ccc(-c2ccc(NC(=O)c3ccccc3)nc2)cc1` registered an inhibition of 38%.

Take `O=C(Nc1ccc(-c2ccc(Cl)c(Cl)c2)cn1)c1ccccc1`: the inhibition turned out to be 4%.

`c1ccc(CNc2ccc(-c3ccccc3)cn2)cc1` had an inhibition of 20%.

Consider `CC(C)(C)c1ccc(-c2ccc(NC(=O)c3ccccc3)nc2)cc1`, for which the inhibition turned out to be 49%.

On to `Cc1ccc(C(=O)Nc2ccc(-c3ccccc3)cn2)cc1`, for which the inhibition came to 18%.

For `O=C(Nc1cccc(-c2ccccc2)n1)c1ccccc1`, the inhibition is 30%.

The molecule `O=C(Nc1ccc(-c2ccccc2)cn1)Oc1ccccc1` returned an inhibition of 0%.

Substrate in another series: O=C(Nc1ccc2ccccc2n1)c1ccccc1
The settings on record: Aquatica lateralis; 1 uM. This is another data set of the same source.
With B1, the Km was 3.8 µM and the Vmax came to 56%.

Substrate in another series: O=C(Nc1ccc2ccccc2n1)c1ccccc1
The settings on record: Aquatica lateralis; 0.1 uM.
With B1, the Km was found to be 16 µM and the Vmax turned out to be 96%.

For a further series, the target named is T2, Luciferin 4-monooxygenase. Put plainly: Inhibition of firefly luciferase activity. Also on record: species or system Aquatica lateralis.
Settings: not given
The gist of the method: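 Firefly luciferase (32 pM) in glycine-Tris buffer with EDTA and MgSO4, pH 7.8; substrates 50 µM D-luciferin and 90 µM ATP in glycine-Tris/MgSO4/EDTA/0.1% BSA/azide buffer, pH 7.8. Inhibitor tested at 11 concentrations; 30 min dark incubation, room temperature; luminescence counted. Nonspecific activity defined with 100 µM reference inhibitor. IC50 ± SEM from three experiments in duplicate.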
With `O=C(Nc1ccc(-c2ccccc2)cn1)C1CCCCC1`, half-maximal inhibition (IC50) was put at 2400 nM. That is a single-digit micromolar value.

Take `COc1ccc(-c2ccc(NC(=O)c3ccccc3)nc2)cc1`: 310 nM corresponded to half-maximal inhibition (IC50).

On to `Nc1ccc(C(=O)Nc2ccc(-c3ccccc3)cn2)cc1`, for which the IC50 amounted to 1200 nM.

In turn, `O=C(Nc1ccc(-c2ccccc2)cn1)c1cccc(Cl)c1` showed an IC50 of 160 nM.

The molecule `O=C(Nc1ccc(-c2ccc(Cl)cc2)cn1)c1ccccc1` showed an IC50 of 560 nM.

`COc1ccc(C(=O)Nc2ccc(C)cn2)c(OC)c1`: the IC50 was 610 nM. This IC50 and that of the molecule before are within 1.5-fold of each other.

`Cc1ccc(NC(=O)c2ccccc2)nc1` showed an IC50 of 6400 nM. This IC50 lies about 10-fold higher than the previous one.

On to `O=C(Nc1ccc2ccccc2n1)c1ccccc1`, for which the IC50 came out at 1700 nM. This IC50 is about 3.8-fold lower than that of the molecule before.

Regarding `O=C(Nc1ccc(-c2ccccc2)cn1)c1ccccc1`, the IC50 is 69 nM.
